Data from ChEMBL document CHEMBL1909525, “Synthesis and anticonvulsant activity of novel 2,6-diketopiperazine derivatives. Part 1: perhydropyrrole[1,2-a]pyrazines” (Eur J Med Chem, 2011).
The source made the active and inactive calls. The calls are words filed in the database; no cut-off is given here.

Key:
Mus musculus [1] = assay: Neurotoxicity in albino Carworth Farms No.1 mouse assessed as motor impairment at 30 mg/kg, ip after 4 hrs by rotarod test; assay type: toxicity, organism-based; set-up: dose 30 mg/kg, route intraperitoneal; settings: in vivo
Method in brief: (§1)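 Rotorod neurotoxicity in mice at 6 r.p.m. Compound given i.p. (30, 100, 300 mg/kg) in 0.5% methylcellulose; tested at 30 min and 4 h. Impairment is inability to keep equilibrium on the rod for a given time; scored as impaired/tested.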

Mus musculus [2] = assay: Anticonvulsant activity in albino Carworth Farms No.1 mouse assessed as protection against maximal electroshock-induced seizure at 30 mg/kg, ip after 4 hrs; assay type: functional, organism-based; set-up: dose 30 mg/kg
Method in brief: (§2)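 Mouse MES test with compound given i.p. (30, 100 or 300 mg/kg) in 0.5% methylcellulose; tested at 0.5 and 4 h. Corneal stimulus of 50 mA at 60 Hz for 0.2 s, electrodes primed with 0.5% butacaine in 0.9% NaCl. Protection is abolition of hindlimb tonic extension; scored as protected/tested.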

Rattus norvegicus [3] = assay: Anticonvulsant activity in po dosed albino Sprague-Dawley rat assessed as protection against subcutaneous metrazol-induced seizure after 0.25 hrs; assay type: functional
Method in brief: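 Rats dosed orally, compound in 0.5% methylcellulose. MES at 150 mA, 60 Hz, 0.2 s; scMET with pentylenetetrazole 70 mg/kg s.c. plus 30 min observation; rotorod for toxicity.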

Mus musculus [4] = assay: Anticonvulsant activity in albino Carworth Farms No.1 mouse assessed as protection against maximal electroshock-induced seizure at 300 mg/kg, ip after 4 hrs; assay type: functional, organism-based; set-up: dose 300 mg/kg; method in brief: as §2
Mus musculus [5] = assay: Anticonvulsant activity in albino Carworth Farms No.1 mouse assessed as protection against subcutaneous metrazol-induced seizure at 100 mg/kg, ip after 0.5 hrs; assay type: functional, organism-based; set-up: dose 100 mg/kg
Method in brief: (§3)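 Mouse scMET test. Compound given i.p. (30, 100 or 300 mg/kg) in 0.5% methylcellulose. Pentylenetetrazole 85 mg/kg (CD97) given s.c. at 0.5 or 4 h, then mice observed for 30 min. Protection is absence of clonic spasms; scored as protected/tested.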

Mus musculus [6] = species on record: Mus musculus; assay: Protective index, ratio of TD50 for albino Carworth Farms No.1 mouse to ED50 for albino Carworth Farms No.1 mouse by maximal electroshock-induced seizure test; assay type: functional
Method in brief: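 Mouse quantification at the time of peak effect, compound given i.p. in 0.5% methylcellulose. Groups of at least eight mice received varied doses until at least two points fell between 100 and 0% response. PI = TD50/ED50 MES.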

Rattus norvegicus [7] = assay: Anticonvulsant activity in albino Sprague-Dawley rat assessed as protection against pilocarpine-induced status epilepticus at 130 mg/kg, ip measured after time from first stage 3 seizures; assay type: functional, organism-based; set-up: dose 130 mg/kg
Method in brief: (§4)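 Male albino Sprague-Dawley rats, 150–180 g. Compound given i.p., then a challenge dose of pilocarpine at 0 min or at 30 min. Outcome scored as protection or no protection from seizures (protected/tested), with body weight change recorded.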

Mus musculus [8] = assay: Neurotoxicity in albino Carworth Farms No.1 mouse assessed as motor impairment at 300 mg/kg, ip after 0.5 hrs by rotarod test; assay type: toxicity, organism-based; set-up: dose 300 mg/kg, route intraperitoneal; settings: in vivo; method in brief: as §1
Mus musculus [9] = assay: Neurotoxicity in albino Carworth Farms No.1 mouse assessed as motor impairment at 300 mg/kg, ip after 4 hrs by rotarod test; assay type: toxicity, organism-based; set-up: dose 300 mg/kg, route intraperitoneal; settings: in vivo; method in brief: as §1
Mus musculus [10] = assay: Anticonvulsant activity in albino Carworth Farms No.1 mouse assessed as protection against electric-current for 3 secs-induced seizure at 75 mg/kg, ip after 0.5 hrs by 6Hz minimal clonic seizure test; assay type: functional, organism-based; set-up: dose 75 mg/kg
Method in brief: (§5)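 6 Hz psychomotor seizure test in mice. Compound given i.p. as a suspension in 0.5% methylcellulose. Corneal stimulation at 32 mA, 0.2-ms monopolar rectangular pulses at 6 Hz for 3 s, from a constant-current device. Tests run 0.25–4 h after dosing. A mouse counted as protected if it resumed normal exploratory behaviour within 10 s; scored as protected/tested.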

Mus musculus [11] = assay: Anticonvulsant activity in albino Carworth Farms No.1 mouse assessed as protection against electric-current for 3 secs-induced seizure at 75 mg/kg, ip after 2 hrs by 6Hz minimal clonic seizure test; assay type: functional, organism-based; set-up: dose 75 mg/kg; method in brief: as §5
Mus musculus [12] = assay: Anticonvulsant activity in albino Carworth Farms No.1 mouse assessed as protection against electric-current for 3 secs-induced seizure at 100 mg/kg, ip after 0.25 hrs by 6Hz minimal clonic seizure test; assay type: functional, organism-based; set-up: dose 100 mg/kg; method in brief: as §5
Mus musculus [13] = assay: Anticonvulsant activity in albino Carworth Farms No.1 mouse assessed as protection against maximal electroshock-induced seizure at 300 mg/kg, ip after 0.5 hrs; assay type: functional, organism-based; set-up: dose 300 mg/kg; method in brief: as §2
Mus musculus [14] = assay: Anticonvulsant activity in albino Carworth Farms No.1 mouse assessed as protection against maximal electroshock-induced seizure at 100 mg/kg, ip after 4 hrs; assay type: functional, organism-based; set-up: dose 100 mg/kg; method in brief: as §2
Mus musculus [15] = assay: Anticonvulsant activity in albino Carworth Farms No.1 mouse assessed as protection against electric-current for 3 secs-induced seizure at 75 mg/kg, ip after 1 hr by 6Hz minimal clonic seizure test; assay type: functional, organism-based; set-up: dose 75 mg/kg; method in brief: as §5
Rattus norvegicus [16] = assay: Anticonvulsant activity in albino Sprague-Dawley rat assessed as protection against pilocarpine-induced status epilepticus at 65 mg/kg, ip measured after time from first stage 3 seizures; assay type: functional, organism-based; set-up: dose 65 mg/kg; method in brief: as §4
Rattus norvegicus [17] = assay: Toxicity in albino Sprague-Dawley rat pilocarpine-induced status epilepticus model assessed as change in body weight in protected rat at 130 mg/kg, ip measured after 24 hrs of time from first stage 3 seizures; assay type: organism-based; set-up: dose 130 mg/kg, route intraperitoneal; settings: in vivo
Method in brief: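 Male albino Sprague-Dawley rats (150–180 g) received compound i.p., then a pilocarpine challenge immediately (0 min) or 30 min after treatment. The outcome was protection or no protection from seizures, scored as number protected/number tested. Average body weight change (g) ± S.E.M. was reported separately for protected and non-protected rats.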

Rattus norvegicus [18] = species on record: Rattus norvegicus; assay: Activation of voltage-gated sodium channel in Wistar rat cerebral prefrontal coronal slices assessed as increase of 0.1 Hz current-induced current amplitude at 10 uM after 5 mins by whole cell voltage clamp method
Method in brief: (§6)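 Whole-cell voltage clamp on mechanically dispersed mPFC cells from coronal prefrontal slices of 3-week-old male Wistar rats. Bath: TEA-OH 90, NaCl 30, HEPES 10, MgCl2 2, CaCl2 2, glucose 15 mM, pH 7.4. Na+ currents evoked at 0.1 Hz by a step to -20 mV (30 ms) after a -100 mV prepulse (1000 ms). Amplitude compared before and after 5 min compound application; n = 3.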

Mus musculus [19] = assay: Anticonvulsant activity in albino Carworth Farms No.1 mouse assessed as protection against subcutaneous metrazol-induced seizure at 30 mg/kg, ip after 4 hrs; assay type: functional, organism-based; set-up: dose 30 mg/kg; method in brief: as §3
Mus musculus [20] = assay: Anticonvulsant activity in albino Carworth Farms No.1 mouse assessed as protection against electric-current for 3 secs-induced seizure at 100 mg/kg, ip after 2 hrs by 6Hz minimal clonic seizure test; assay type: functional, organism-based; set-up: dose 100 mg/kg; method in brief: as §5
Rattus norvegicus [21] = species on record: Rattus norvegicus; assay: Inhibition of voltage-gated sodium channel in Wistar rat cerebral prefrontal coronal slices assessed as decrease of 0.1 Hz current-induced current amplitude at 10 to 100 uM after 5 mins by whole cell voltage clamp method; method in brief: as §6
Mus musculus [22] = assay: Neurotoxicity in albino Carworth Farms No.1 mouse assessed as motor impairment at 30 mg/kg, ip after 0.5 hrs by rotarod test; assay type: toxicity, organism-based; set-up: dose 30 mg/kg, route intraperitoneal; settings: in vivo; method in brief: as §1
Rattus norvegicus [23] = species on record: Rattus norvegicus; assay: Activation of voltage-gated sodium channel in Wistar rat cerebral prefrontal coronal slices assessed as increase of 0.1 Hz current-induced current amplitude at 100 uM after 5 mins by whole cell voltage clamp method; method in brief: as §6

Which results are given for `O=C1NC(=O)[C@@H]2CCCN2[C@H]1c1ccccc1`?
Activity (Mus musculus [1]): Non-toxic; Activity (Mus musculus [2]): inactive; ED50 (Rattus norvegicus [3]): 114 mg/kg; Activity (Mus musculus [4]): inactive; Activity (Mus musculus [5]): inactive; Ratio TD50/ED50 (Mus musculus [6]): 1.7; Activity (Rattus norvegicus [7]): Active; Activity (Mus musculus [8]): Non-toxic; Activity (Mus musculus [9]): Non-toxic; Activity (Mus musculus [10]): Active; Activity (Mus musculus [11]): inactive; Activity (Mus musculus [12]): Active; Activity (Mus musculus [13]): inactive; Activity (Mus musculus [14]): inactive; Activity (Mus musculus [15]): inactive; Activity (Rattus norvegicus [16]): Active; Activity (Rattus norvegicus [17]): 12.5 g; Activity (Rattus norvegicus [18]): 3%; Activity (Mus musculus [19]): inactive; Activity (Mus musculus [20]): inactive; inhibition (Rattus norvegicus [21]): inactive; Activity (Mus musculus [22]): Non-toxic; Activity (Rattus norvegicus [23]): 8.4%
